From PMC4956517 (Experimental hematology, 2016)
“Also recorded” adds a separate entry of the source.

Experiments:
[1] = system: endogenous cell surface EPOR (UT7epo cells); test: Flow cytometry of endogenous cell surface EPOR in UT7epo cells; assay type: cell-based, human; settings: versus rHu-EPO at matched doses (1.5U/mL vs 2.1 nM, 2.0 U/mL vs 2.8nM); days 4 and 8; antibody EC-c38.5; median and mean fluorescence intensities, clear statistical significance; n=3
EPOR (UT7epo cells) = test: Western blotting of EPOR forms in UT7epo cells; assay type: cell-based, human; settings: versus rHu-EPO
Method in brief: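 UT7epo cells were cultured in test compound or rHu-EPO at varied, biologically matched doses. For extended time-courses, medium plus ligand was replaced daily. Western blots over the time-course were probed with rabbit monoclonal anti-hEPOR IC-c1.1, with anti-GAPDH as loading control.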

EPOR transcript = test: Quantitative RT-PCR of EPOR transcript levels; assay type: cell-based, human; settings: peginesatide vs rHu-EPO; data not shown
[2] = biological target: T1, hEPOR-Fc construct (EPOR extracellular domain-IgFc) (Homo sapiens, UniProt P19235); test: Surface plasmon resonance; assay type: binding; settings: Biacore
T1 sequence (P19235 25-250 limits assumed): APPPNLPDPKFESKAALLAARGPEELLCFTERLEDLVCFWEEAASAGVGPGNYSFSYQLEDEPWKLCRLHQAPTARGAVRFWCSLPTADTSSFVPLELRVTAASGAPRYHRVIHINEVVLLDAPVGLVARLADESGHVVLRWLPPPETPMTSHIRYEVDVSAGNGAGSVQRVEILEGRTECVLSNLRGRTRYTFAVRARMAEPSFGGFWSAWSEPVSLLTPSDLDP

[3] = cited from earlier work

| Substance | cell surface EPOR levels [1] | processing of the EPOR to lower molecular weight forms (EPOR (UT7epo cells); peginesatide as the EPOR ligand) | levels of full-length EPOR-68K receptor forms (EPOR (UT7epo cells); time-course, antibody IC-c1.1) | levels of lower molecular weight EPOR-36K form (EPOR (UT7epo cells); time-course, antibody IC-c1.1) | EPOR transcript levels (EPOR transcript) | stability of binding to the EPOR ([2]; ECD-EPOR-Fc immobilized at 675 RU and 225 RU) | EPOR residence time, ratio to that of rHu-EPO ([2]; estimated, greater than that of rHu-EPO, immobilized ECD-EPOR-Fc) | allergenic side-effects ([3]; first-time recipients, ref Bennett, et al 2014) | anaphylactic reactions ([3]; ref Bennett, et al 2014) | TPO-reactive antibody formation ([3]; clinical trials, ref Basser 2002) |
| --- | --- | --- | --- | --- | --- | --- | --- | --- | --- | --- |
| peginesatide | notably elevated cell surface EPOR levels | observed trends towards apparent lessened processing of the EPOR to lower molecular weight forms | elevated levels of full-length EPOR-68K receptor forms | no such increases were observed | no differential effects | uniquely highly stable binding to the EPOR | 17.1 fold | can also somehow stimulate allergenic reactivity; also recorded: allergenic side-effects in certain first-time recipients | rare fatal anaphylaxis; also recorded: severe anaphylactic reactions infrequently experienced | – |
| rHu-TPO: Thrombopoietin (TPO); effective in stimulating megakaryocyte and platelet production | – | – | – | – | – | – | – | – | – | induce TPO- reactive antibody formation |
